The nature of this data set: Toxicity liver stage against HepG2, at 10uM. Format: cell-based. Details: test concentration 10 uM, cell line HepG2-A16-CD81EGFP. The note with it: human, HepG2-A16-CD81EGFP cells; read-out: INHIBITION
Summed up:
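Uninfected HepG2-A16-CD81EGFP cells, 3 × 10^3 per well, 1536-well, plated on prespotted compound at 10 μM final, parasite-free screening media added to match infected plates; puromycin 10 μM positive, DMSO 0.5% negative; run in parallel with 48 h PbLuc assay at 37 °C, 5% CO2; viability by CellTiter-Glo luminescence, normalized to controls.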
In the case of `Cc1ccc(CC(=O)N(C)CC2(O)CCN(c3ccccn3)C2)s1` (stereo not given), the cytotoxicity at 10 µM is -10.4%.
Under `Cc1ccsc1C(=O)N1CCC2(CC1)C(=O)N(C)CCN2CC1CC1` stands -110%; under `CN(CC1CCC1)C(=O)Nc1cccnc1-n1cncn1`, 2.86%; under `CNc1cncc(C2CCCN2C(=O)c2ccc3c(c2)OCCO3)n1` (stereo not given), -2.97%.
For `CC(C)c1nccn1C1CCCN(C(=O)c2cccc3c2OCO3)C1` (stereo not given), the cytotoxicity at 10 µM was -7.71%.
In the case of `COCC(=O)N1CCC2(CCCN(Cc3cnn(C)c3)C2)C1` (stereo not given), the cytotoxicity at 10 µM was -73.3%.
With `O=C(C1CCSCC1)N1CC[C@H]2OCC[C@@]2(COCC2CC2)C1` the figure was -1.16%; with `CCn1ncnc1CN1CCc2[nH]cnc2C1Cc1ccccc1` (stereo not given), -4.94%.
Regarding `NC(=O)c1nc(CN2CCOC(C(F)(F)F)C2)no1` (stereo not given), the cytotoxicity at 10 µM is -3.39%.
For the compound `COC(=O)c1ccc2ccn(CC3COCCO3)c(=O)c2c1` (stereo not given), the cytotoxicity at 10 µM came out at 3.26%.
Turning to `COc1ccc(C(C)NCCc2ccc(NC(C)=O)cc2)cc1F` (stereo not given), the cytotoxicity at 10 µM came to 6.75%.
Turning to `O=C1NC2(CCN(CC3CC3)CC2)CC1c1ccccc1` (stereo not given), the cytotoxicity at 10 µM was -7.64%.
With `O=C(CSc1ccccc1Cl)NS(=O)(=O)c1ccc2c(c1)OCCO2` the figure was -10.7%; with `CC(C)(O)CN1CCN(C(=O)COCC2CC2)CC1`, -9.17%.
Turning to `CCc1nccn1CCCNc1nccc(-c2c(C)nn(C)c2C)n1`, the cytotoxicity at 10 µM amounted to 2.96%.
In the case of `Cc1ccc(CCN2CCC(N(C)Cc3noc(C4CC4)n3)C2)cc1` (stereo not given), the cytotoxicity at 10 µM is -8.31%.
Regarding `Cc1ccc2c(c1)C(NCc1ncnn1C)CC2` (stereo not given), the cytotoxicity at 10 µM is 6.32%.
`CC(C)CCN(C)Cc1nc2c(cnn2C)c(=O)[nH]1`: the cytotoxicity at 10 µM is -11.2%.
Under `CCC(=O)N1CCN(C(=O)c2ccc(COC)o2)[C@H]2CS(=O)(=O)C[C@H]21` stands -10.9%; under `COCC(=O)N1CCC2(COCc3cnc(N4CCOCC4)nc32)C1` (stereo not given), -65%.
For `COc1ccc(C(=O)N2CCCC(n3cc(C)cn3)C2)c(F)c1` (stereo not given), the cytotoxicity at 10 µM was -10.2%.
With `Cc1cccc2c1NC1(CCOCC1)NC2=O`, the cytotoxicity at 10 µM is -49.6%.
With `CC(C)(C)c1cc(NC(=O)C2CCCO2)n(-c2ccccn2)n1` (stereo not given) the figure was -1.26%; with `CC(=O)Nc1ncc(S(=O)(=O)N2CCCC(C)C2)s1` (stereo not given), 2.28%.
Under `COCCN(Cc1ccccn1)C(=O)Nc1cccnc1-n1cccn1` stands 1.06%.
For the compound `CN(C)CCNC(=O)c1ccc(OC2CCN(CC3CC3)CC2)c(Cl)c1`, the cytotoxicity at 10 µM was -6.26%.
As for `COCCN1C(=O)[C@]2(CC[C@@H]3CN(S(=O)(=O)CC(C)C)C[C@@H]32)N=C1C`, the cytotoxicity at 10 µM was -69.3%.
With `CN(C)S(=O)(=O)N1CCOC(c2cccc(-c3cncnc3)n2)C1` (stereo not given) the figure was 3.71%; with `COc1ccc(S(=O)(=O)N2CCn3nc(C)nc3C2)cc1C`, 9.68%; with `CN(Cc1cn[nH]c1-c1ccc(F)cc1)C(=O)CCC1CC1`, 9.12%.
Consider `CCc1nc(NCCCn2cccn2)c2c(n1)c(C)nn2CC`, for which the cytotoxicity at 10 µM was 6.36%.
As for `CCn1ncc2c1C(COC)N(C(=O)Cc1cccs1)CC2` (stereo not given), the cytotoxicity at 10 µM is -109%.
In the case of `Cc1ccccc1-n1cc(-c2ccnc(N[C@H](CO)C(C)C)n2)cn1`, the cytotoxicity at 10 µM was determined as 4.43%.
As to `COCCN(Cc1ccccc1)C(=O)c1csc(-c2nnc[nH]2)n1`, the cytotoxicity at 10 µM came to 4.9%.
Under `CNC(=O)[C@@H]1[C@H]2CN(Cc3ccoc3)CCN2C[C@H]1c1ccccc1` stands 4.06%; under `CC(C)c1cc(C2CCCN2Cc2nc(-c3ccco3)no2)no1` (stereo not given), -3.45%; under `Cc1cccc(OCCC(=O)N(C)CCNS(C)(=O)=O)c1C`, 3.35%.
On to `Cc1cnc(CNC(=O)[C@@]23CCO[C@@H]2CCN(C2CCCC2)C3)cn1`, for which the cytotoxicity at 10 µM is -110%.
`COc1ccc(C(=O)Nc2cccc(SC)c2)c(OC)n1`: the cytotoxicity at 10 µM turned out to be 13.2%.
On to `CC(=O)N(C)Cc1cncc(C2CCCN2C2CCOCC2)n1` (stereo not given), for which the cytotoxicity at 10 µM is -5.34%.
As to `CC(C)c1nc(C2CCCN2C(=O)c2cnns2)no1` (stereo not given), the cytotoxicity at 10 µM is -6.8%.
For `CN(C)S(=O)(=O)N1CCCC(c2ccncn2)C1` (stereo not given), the cytotoxicity at 10 µM is -15.3%.
Under `O=C(OCC1CCN(c2ccccc2)C1)c1cscn1` (stereo not given) stands 1.27%; under `Cc1cc(C)c(S(N)(=O)=O)cc1C(=O)NCCN1CCC(C)CC1`, -0.77%.
For `COc1ccc(C)cc1S(=O)(=O)N[C@H]1CN(C(C)=O)C[C@@H]1C1CC1`, the cytotoxicity at 10 µM was -3.64%.
`COCC(=O)N1CCOCC2(CCN(Cc3cccs3)C2)C1` (stereo not given): the cytotoxicity at 10 µM is -6.16%.
Consider `Cc1ccc(OCCN(C)Cc2nc3c(cnn3C)c(=O)[nH]2)cc1`, for which the cytotoxicity at 10 µM was -3.44%.
For `CSCC(=O)N1C[C@@H](C)[C@](O)(C(C)C)C1`, the cytotoxicity at 10 µM came to 9.24%.
As for `CN(c1nccc(-c2cnc3sc(Cl)cn3c2=O)n1)C1CCCCC1`, the cytotoxicity at 10 µM was determined as 1.36%.
With `CCn1nnc2c1C(COC)CN(Cc1ccsc1)C2` (stereo not given) the figure was 2.3%.
For `COCCCN1C(=O)CC[C@H]2CN(Cc3ccc4nonc4c3)CC[C@H]21`, the cytotoxicity at 10 µM came out at 2.46%.
Under `COc1ccccc1N1CCN(C(=O)CCn2ccc(C)n2)CC1` stands -3.24%; under `CCC(NC(=O)NCc1cccc(N(C)C)n1)c1ccccc1OC` (stereo not given), 29.1%; under `Cc1ccccc1CSc1ncc(Br)c(C(=O)O)n1`, 6.99%.
With `COCC(=O)N1CCC2(CC1)CN(c1cncnc1)C(=O)CO2` the figure was -78.6%.
Under `Cc1cc(C)n(CC2CCCN2C(=O)CCc2cscn2)n1` (stereo not given) stands -10.4%; under `CC(C)(C)CC(=O)NC[C@H]1OC[C@@H](NCc2ccccn2)[C@@H]1O`, -5.28%.
Take `CCN(CC)c1ncnc2c1CCN(c1ccc(C)nn1)CC2`: the cytotoxicity at 10 µM is -108%.
For `Cc1nc(Nc2nnc(C)s2)cc(C2CCCN2)n1` (stereo not given), the cytotoxicity at 10 µM was 3.81%.
Turning to `O=C(C1CC1)N1CCC2(CC1)CNc1ccc(F)cc12`, the cytotoxicity at 10 µM amounted to 11%.
With `Cc1ccc(S(=O)(=O)NC[C@H]2OC[C@@H](NCc3cccnc3)[C@@H]2O)cc1`, the cytotoxicity at 10 µM worked out at 1.32%.
On to `CSCC(=O)N1CCc2c(cnc(C)c2-c2noc(-c3cscn3)n2)C1`, for which the cytotoxicity at 10 µM came to 0.86%.
As for `Cn1cc(CN2CCOC(c3cccc(-c4cncnc4)n3)C2)cn1` (stereo not given), the cytotoxicity at 10 µM worked out at 4.74%.
With `CCN1C(=O)C[C@@H]2[C@@H]1CCN2S(=O)(=O)c1ccccc1` the figure was 2.55%; with `CCOc1ccc(Oc2cc(N)ccn2)cc1`, 2.9%; with `CNc1nc(C)c(C(=O)N2CCCCC2CCc2ccccc2)s1` (stereo not given), 2.24%.
For the compound `CC(C)c1ncc(-c2cc(C3CCC3)nc(N)c2C#N)cn1`, the cytotoxicity at 10 µM is -16.1%.
`Cn1cc(CN2CCCC(CCc3ccc(F)cc3)C2)cn1` (stereo not given): the cytotoxicity at 10 µM was -12.6%.
As to `Cc1nn(C)c(N(C)C)c1CNCc1cccnc1N(C)C`, the cytotoxicity at 10 µM turned out to be 1.84%.
In the case of `c1csc(CN2CCc3ncnc(C4CCOC4)c3CC2)c1` (stereo not given), the cytotoxicity at 10 µM was determined as 8.01%.
`Cn1ccnc1CN1CCC2(CC1)COCCN(S(C)(=O)=O)C2`: the cytotoxicity at 10 µM was 3.39%.
Take `Cc1ccc(C(=O)N2CCN(CCCSCC#N)CC2)o1`: the cytotoxicity at 10 µM is -11.1%.
With `Cc1ccccc1OCCN(C)C(=O)NC(C)c1nncn1C` (stereo not given) the figure was -12.5%; with `Cc1cc(=O)n2nc(Oc3ccc(C#N)cc3Cl)sc2n1`, 1.15%; with `Cc1noc(C)c1CN1C[C@H]2CNC[C@H]2C1`, 6.62%.
`CCN(C(=O)c1ccc(-c2ccccc2)nc1C)C1CC(=O)NC1=O` (stereo not given): the cytotoxicity at 10 µM is -4.18%.
For `O=C(c1ccc(O)cc1)N1C[C@@H]2CCN(c3cccnc3)C[C@@H]2C1`, the cytotoxicity at 10 µM was -50.9%.
For `CC(C)CNC(=O)C1(Cc2ccccc2-c2cccs2)CCNC1` (stereo not given), the cytotoxicity at 10 µM is -31.2%.
With `O=C(COc1coc(CN2CCOCC2)cc1=O)Nc1ccccc1F` the figure was -10.7%.
As for `O=c1[nH]cc(Nc2ccc(Cl)cc2)c(=O)[nH]1`, the cytotoxicity at 10 µM was 18.4%.
In the case of `Cc1nc[nH]c1CN1C[C@H]2CC[C@@H](C1)N(C(=O)CCc1cnn(C)c1)C2`, the cytotoxicity at 10 µM is -14.1%.
Under `CC(C)c1n[nH]c(C2CN(C(=O)c3cc(Cl)c[nH]3)CCO2)n1` (stereo not given) stands -5.64%; under `COc1ccc2[nH]nc(CN3CCC(C(C)N4CCCC4)CC3)c2c1` (stereo not given), -4.13%; under `CCCS(=O)(=O)N1Cc2nccn2CC(Cn2cncn2)C1` (stereo not given), -0.158%.
Take `CCCNC(=O)c1ncn2c1CN(CC(C)C)S(=O)(=O)c1ccccc1-2`: the cytotoxicity at 10 µM was -72%.
Regarding `Cc1nn(C2CCS(=O)(=O)C2)c(O)c1CCc1ccccc1` (stereo not given), the cytotoxicity at 10 µM is -50.2%.
For the compound `CC(C)CC(=O)N1C[C@H]2CCCN(S(=O)(=O)c3ccc(Cl)s3)[C@H]2C1`, the cytotoxicity at 10 µM is -1.63%.
Under `O=C(NCCN1CCOCC1)c1ccnn1-c1ccc2ccccn12` stands 10.9%.
In the case of `CCC(Nc1cccc(Oc2ccc(C#N)cc2)c1)C(N)=O` (stereo not given), the cytotoxicity at 10 µM is 38%.
Consider `CN(C)CCOCC1CN(C(=O)[C@H]2CCCO2)Cc2ccnn2C1` (stereo not given in full), for which the cytotoxicity at 10 µM is -0.422%.
With `CC(=O)N1CCc2nc(C3CCN(C(=O)c4ccccc4)C3)ncc2C1` (stereo not given), the cytotoxicity at 10 µM was -4.76%.
For `Cc1[nH]ncc1CCCNC(=O)N1CCC(C(N)=O)CC1`, the cytotoxicity at 10 µM is -3.62%.
Take `CC(C)CC(=O)NC1CC2(CCN(CCF)CC2)Oc2ccccc21` (stereo not given): the cytotoxicity at 10 µM amounted to 1.08%.
Regarding `C[C@@H]1CN(C(=O)c2cnc(C3CC3)nc2)CC[C@@]1(O)C1CCOCC1`, the cytotoxicity at 10 µM is -13.9%.
`Cc1n[nH]c(C)c1CCCN(C)c1cc(N(C)C)ncn1`: the cytotoxicity at 10 µM is -3.37%.

For the origin of these results see ChEMBL document CHEMBL4513216, “Probing the Open Global Health Chemical Diversity Library for Multistage-Active Starting Points for Next-Generation Antimalarials” (ACS Infect Dis, 2020).
